From ChEMBL document CHEMBL1649438, “Activities of ceftobiprole and other cephalosporins against extracellular and intracellular (THP-1 macrophages and keratinocytes) forms of methicillin-susceptible and methicillin-resistant Staphylococcus aureus” (Antimicrob Agents Chemother, 2009) come the findings set out here.

Molecules are shown by their SMILES. In brackets after ≈: the same amount, converted by molar mass.

Experiment [1] deals with Staphylococcus aureus. Description: Antimicrobial activity against Panton-valentine leucocidin-positive community-acquired methicillin-resistant Staphylococcus aureus STA 44 infected in human THP-1 cells assessed as bacterial count per mg of cell protein at low extracellular compound concentration after 24 hrs. Type of experiment: functional. In short, it runs like this:
(§1)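 THP-1 human macrophages infected with S. aureus (postphagocytosis inoculum 1.5 × 10^6 to 3.0 × 10^6 CFU/mg cell protein), then incubated 24 h with increasing extracellular antibiotic concentrations. Change in log10 CFU/mg cell protein from the postphagocytosis inoculum, n = 3. Hill function fitted on log-transformed data. Low-concentration value (E0) and high-concentration value (Emax) are extrapolated. Where a pH is given, concentrations are expressed as multiples of the broth MIC at that pH.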

Experiment [2] relates to Staphylococcus aureus. Description: Antimicrobial activity against Panton-valentine leucocidin-positive community-acquired methicillin-resistant Staphylococcus aureus STA 44 infected in human THP-1 cells assessed as bacterial count per mg of cell protein at high extracellular compound concentration after 24 hrs. Format: functional. In short, it runs like this: as §1
Experiment [3] relates to Staphylococcus aureus. Description: Antimicrobial activity against Panton-valentine leucocidin-positive community-acquired methicillin-resistant Staphylococcus aureus N4090440 infected in human THP-1 cells assessed as bacterial count per mg of cell protein at low extracellular compound concentration after 24 hrs at pH 5.5. Format: functional. To be noted: pooled result: one value given for 6 cell lines, strains, targets or settings. In short, it runs like this:
as §1

The test system of experiment [4] is Staphylococcus aureus. The experiment is described as follows: Antimicrobial activity against methicillin-susceptible Staphylococcus aureus […] infected in human THP-1 cells assessed as bacterial count per mg of cell protein at low extracellular compound concentration after 24 hrs at pH 7.4. Type of experiment: functional. To be noted: pooled result: one value given for 6 cell lines, strains, targets or settings. A digest of the protocol:
(§2)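 Human THP-1 macrophage-like cells were infected with S. aureus to a postphagocytosis inoculum of 1.5 × 10^6 to 3.0 × 10^6 CFU/mg cell protein. Cells were then exposed 24 h to increasing extracellular antibiotic concentrations. Response was the log10 CFU change per mg protein from the postphagocytosis inoculum, n = 3. A Hill function was fitted on log-transformed axes. E0 and Emax were extrapolated to infinitely low and high concentrations. Cs was read by graphical interpolation. Concentrations were expressed as multiples of the broth MIC at pH 5.5 or pH 7.4.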

In experiment [5] the test system is Staphylococcus aureus. The experiment is described as follows: Antimicrobial activity against hospital-acquired vancomycin-intermediate Staphylococcus aureus NRS18 infected in human THP-1 cells assessed as bacterial count per mg of cell protein at high extracellular compound concentration after 24 hrs at pH 5.5. Format: functional. A digest of the protocol: as §2

Experiment [6] deals with Staphylococcus aureus. The experiment is described as follows: Antimicrobial activity against hospital-acquired methicillin-resistant Staphylococcus aureus ATCC 33591 infected in human THP-1 cells assessed as change in bacterial count after 24 hrs at pH 7.4. Type of experiment: functional, organism-based. To be noted: ATCC 33591, THP-1, 24 h. In short, it runs like this:
(§3)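 THP-1 macrophages infected as described previously, with a postphagocytosis inoculum of 1.5 × 10⁶ to 3.0 × 10⁶ CFU/mg cell protein. Cells were exposed 24 h to increasing extracellular antibiotic concentrations. Response is the change in log10 CFU/mg protein from the inoculum (n = 3), fitted to a Hill function. E0 and Emax were extrapolated to infinitely low and high concentrations. EC50 and static concentration (graphical interpolation) are expressed as multiples of the broth MIC at pH 5.5 or 7.4.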

For experiment [7], the system named is Staphylococcus aureus. The experiment is described as follows: Bacteriostatic activity against hospital-acquired vancomycin-intermediate Staphylococcus aureus NRS18 infected in human THP-1 cells assessed as change in bacterial count after 24 hrs at pH 7.4. Format: functional. A digest of the protocol:
as §2

For experiment [8], the system named is Staphylococcus aureus. The experiment is described as follows: Antimicrobial activity against Panton-valentine leucocidin-positive community-acquired methicillin-resistant Staphylococcus aureus STA 228 infected in human THP-1 cells assessed as change in bacterial count after 24 hrs at pH 7.4. Format: functional, organism-based. The conditions noted are these: STA 228, THP-1, 24 h. A digest of the protocol: as §1

Experiment [9] relates to Staphylococcus aureus. The experiment is described as follows: Antimicrobial activity against methicillin-susceptible Staphylococcus aureus ATCC 25923 infected in human keratinocytes assessed as bacterial count per mg of cell protein at low extracellular compound concentration after 24 hrs. Format: functional. A digest of the protocol: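 Primary human skin keratinocytes were grown in defined keratinocyte serum-free medium and infected with S. aureus to 1.5 × 10^6 to 3.0 × 10^6 CFU/mg cell protein. Cells were exposed 24 h to increasing extracellular concentrations. Response was the log10 CFU change from the postphagocytosis inoculum, fitted by a Hill equation with slope 1. Cs is the concentration giving CFU equal to the original inoculum, found by graphical interpolation.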

The subject of experiment [10] is Staphylococcus aureus. Description: Antimicrobial activity against methicillin-susceptible Staphylococcus aureus […] infected in human THP-1 cells assessed as bacterial count per mg of cell protein at high extracellular compound concentration after 24 hrs. Format: functional. In short, it runs like this: as §2
Experiment [11] has as its system Staphylococcus aureus. The experiment is described as follows: Antimicrobial activity against hospital-acquired methicillin-resistant Staphylococcus aureus ATCC 33592 infected in human THP-1 cells assessed as bacterial count per mg of cell protein at low extracellular compound concentration after 24 hrs. Format: functional. In short, it runs like this: as §3
Experiment [12] deals with Staphylococcus aureus. Description: Antimicrobial activity against hospital-acquired methicillin-resistant Staphylococcus aureus […] infected in human THP-1 cells assessed as change in bacterial count after 24 hrs. Format: functional, organism-based. To be noted: THP-1, 24 h. In short, it runs like this:
as §3

Turning to `Nc1nc(/C(=N/O)C(=O)N[C@@H]2C(=O)N3C(C(=O)O)=C(/C=C4\CCN([C@@H]5CCNC5)C4=O)CS[C@H]23)ns1` [CEFTOBIPROLE], the log10cfu in the experiment on Staphylococcus aureus [1] is listed as 2.82; in the experiment on Staphylococcus aureus [2], -1.02; in the experiment with Staphylococcus aureus [3], 2.78; in the experiment with Staphylococcus aureus [4], 3.06; with Staphylococcus aureus [5], 1.01; with Staphylococcus aureus [9], 2.48. The log10cfu in the experiment with Staphylococcus aureus [10] is on record as -1.15; in the experiment with Staphylococcus aureus [11], 2.58. Besides, the EC50 in the experiment with Staphylococcus aureus [6] stood at 0.28 ×MIC; with Staphylococcus aureus [8] it was 0.33 ×MIC; in the experiment with Staphylococcus aureus [12] it was 0.73 µg/mL (≈ 1.37 µM). The Activity in the experiment with Staphylococcus aureus [7] worked out at 0.74 mg/L.
